Results on one molecule are retold here after ChEMBL document CHEMBL5257039, “Modulation of AMPA Receptor Gating by the Anticonvulsant Drug, Perampanel” (ACS Med Chem Lett, 2019).

Calls of active or inactive are those of the source. No cut-off for these calls is given here.

Format in all cases: cell-based
For test [1], the target named is T1, Glutamate receptor 3 (Homo sapiens, UniProt P42263). Nature of the test: Blockade of whole cell current in GluA3i-G (unknown origin) transfected in HEK293 cells assessed as fractional occupancy at level C by measuring ratio at -60 mV in presence of glutamate at 2 uM by whole cell patch clamp assay (RVB = 0.037 +/- 0.010). The conditions noted are these: filed as negative allosteric modulator. In a few lines:
(§1)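 Single homomeric GluA3i-G channels (flip, G at R/G editing site) were recorded cell-attached for 10–45 min in 5 mM L-glutamate plus 150–200 μM cyclothiazide to block desensitization. Inhibitor at 1 or 2 μM was coapplied with glutamate, and analysis used the steady-state segment. Amplitudes were fitted to closed and O1–O4 conductance levels. Fractional occupancy per level is reported as mean ± SD over 2–3 patches.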

The target in test [2] is T1, Glutamate receptor 3. Nature of the test: Blockade of whole cell current in GluA3i-G (unknown origin) transfected in HEK293 cells assessed as opening of conductance level O3 measured at -60 mV in presence of glutamate at 2 uM by whole cell patch clamp assay. In a few lines:
as §1

The target of test [3] is T1, Glutamate receptor 3. Put plainly: Blockade of whole cell current in GluA3i-G (unknown origin) transfected in HEK293 cells assessed as fractional occupancy at level O2 by measuring ratio at -60 mV in presence of glutamate at 1 uM by whole cell patch clamp assay (RVB = 0.23 +/- 0.051). To be noted: filed as negative allosteric modulator. Put shortly: as §1
The target in test [4] is T1, Glutamate receptor 3. Put plainly: Blockade of whole cell current in GluA3i-G (unknown origin) transfected in HEK293 cells assessed as opening of conductance level O4 measured at -60 mV in presence of glutamate at 1 uM by whole cell patch clamp assay. In a few lines:
as §1

Test [5] concerns the target T1, Glutamate receptor 3. Nature of the test: Blockade of whole cell current in GluA3i-G (unknown origin) transfected in HEK293 cells assessed as opening of conductance level O1 measured at -60 mV in presence of glutamate at 1 uM by whole cell patch clamp assay. To be noted: filed as negative allosteric modulator. In a few lines: as §1
In test [6] the target is T1, Glutamate receptor 3. Nature of the test: Blockade of whole cell current in GluA3i-G (unknown origin) transfected in HEK293 cells assessed as fractional occupancy at level O1 by measuring ratio at -60 mV in presence of glutamate at 1 uM by whole cell patch clamp assay (RVB = 0.16 +/- 0.059). The conditions noted are these: filed as negative allosteric modulator. In a few lines:
as §1

Test [7] deals with T1, Glutamate receptor 3. Nature of the test: Blockade of whole cell current in GluA3i-G (unknown origin) transfected in HEK293 cells assessed as opening of conductance level O4 measured at -60 mV in presence of glutamate at 2 uM by whole cell patch clamp assay. Put shortly:
as §1

Test [8] concerns the target T1, Glutamate receptor 3. Nature of the test: Blockade of whole cell current in GluA3i-G (unknown origin) transfected in HEK293 cells assessed as opening of conductance level O2 measured at -60 mV in presence of glutamate at 1 uM by whole cell patch clamp assay. The conditions noted are these: filed as negative allosteric modulator. Put shortly:
as §1

Test [9] deals with T1, Glutamate receptor 3. Put plainly: Blockade of whole cell current in GluA3i-G (unknown origin) transfected in HEK293 cells assessed as fractional occupancy at level O4 by measuring ratio at -60 mV in presence of glutamate at 1 uM by whole cell patch clamp assay (RVB = 0.14 +/- 0.050). The conditions noted are these: filed as negative allosteric modulator. In a few lines:
as §1

Test [10] deals with T1, Glutamate receptor 3. Nature of the test: Blockade of whole cell current in GluA3i-G (unknown origin) transfected in HEK293 cells measured at -60 mV in presence of glutamate by whole cell patch clamp assay. Put shortly:
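Whole-cell GluA3 currents were recorded at Vh −60 mV. Glutamate was applied first, then coapplied with inhibitor. Steady-state responses were normalized to currents in 5 mM glutamate in each of 19 cells, with 3–10 cells per concentration. The concentration–effect curve was fitted assuming simple inhibition.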

Test [11] deals with T1, Glutamate receptor 3. Put plainly: Blockade of whole cell current in GluA3i-G (unknown origin) transfected in HEK293 cells assessed as fractional occupancy at level O2 by measuring ratio at -60 mV in presence of glutamate at 2 uM by whole cell patch clamp assay (RVB = 0.23 +/- 0.051). To be noted: filed as negative allosteric modulator. Put shortly:
as §1

In test [12] the target is T1, Glutamate receptor 3. Put plainly: Blockade of whole cell current in GluA3i-G (unknown origin) transfected in HEK293 cells assessed as fractional occupancy at level O3 by measuring ratio at -60 mV in presence of glutamate at 2 uM by whole cell patch clamp assay (RVB = 0.44 +/- 0.14). The conditions noted are these: filed as negative allosteric modulator. Put shortly: as §1

The target of test [13] is T1, Glutamate receptor 3. Nature of the test: Blockade of whole cell current in GluA3i-G (unknown origin) transfected in HEK293 cells assessed as opening of conductance level O2 measured at -60 mV in presence of glutamate at 2 uM by whole cell patch clamp assay. The conditions noted are these: filed as negative allosteric modulator. In a few lines: as §1
The target of test [14] is T1, Glutamate receptor 3. Nature of the test: Blockade of whole cell current in GluA3i-G (unknown origin) transfected in HEK293 cells assessed as fractional occupancy at level O1 by measuring ratio at -60 mV in presence of glutamate at 2 uM by whole cell patch clamp assay (RVB = 0.16 +/- 0.059). To be noted: filed as negative allosteric modulator. Put shortly: as §1
Test [15] concerns the target T1, Glutamate receptor 3. Nature of the test: Blockade of whole cell current in GluA3i-G (unknown origin) transfected in HEK293 cells assessed as opening of conductance level O1 measured at -60 mV in presence of glutamate at 2 uM by whole cell patch clamp assay. To be noted: filed as negative allosteric modulator. In a few lines: as §1
The target of test [16] is T1, Glutamate receptor 3. Nature of the test: Blockade of whole cell current in GluA3i-G (unknown origin) transfected in HEK293 cells assessed as opening of conductance level O3 measured at -60 mV in presence of glutamate at 1 uM by whole cell patch clamp assay. In a few lines:
as §1

Test [17] has as its target T1, Glutamate receptor 3. Put plainly: Blockade of whole cell current in GluA3i-G (unknown origin) transfected in HEK293 cells assessed as fractional occupancy at level O3 by measuring ratio at -60 mV in presence of glutamate at 1 uM by whole cell patch clamp assay (RVB = 0.44 +/- 0.14). To be noted: filed as negative allosteric modulator. In a few lines: as §1
In test [18] the target is T1, Glutamate receptor 3. Put plainly: Blockade of whole cell current in GluA3i-G (unknown origin) transfected in HEK293 cells assessed as fractional occupancy at level C by measuring ratio at -60 mV in presence of glutamate at 1 uM by whole cell patch clamp assay (RVB = 0.037 +/- 0.010). To be noted: filed as negative allosteric modulator. In a few lines:
as §1

T1 sequence (P42263 whole entry): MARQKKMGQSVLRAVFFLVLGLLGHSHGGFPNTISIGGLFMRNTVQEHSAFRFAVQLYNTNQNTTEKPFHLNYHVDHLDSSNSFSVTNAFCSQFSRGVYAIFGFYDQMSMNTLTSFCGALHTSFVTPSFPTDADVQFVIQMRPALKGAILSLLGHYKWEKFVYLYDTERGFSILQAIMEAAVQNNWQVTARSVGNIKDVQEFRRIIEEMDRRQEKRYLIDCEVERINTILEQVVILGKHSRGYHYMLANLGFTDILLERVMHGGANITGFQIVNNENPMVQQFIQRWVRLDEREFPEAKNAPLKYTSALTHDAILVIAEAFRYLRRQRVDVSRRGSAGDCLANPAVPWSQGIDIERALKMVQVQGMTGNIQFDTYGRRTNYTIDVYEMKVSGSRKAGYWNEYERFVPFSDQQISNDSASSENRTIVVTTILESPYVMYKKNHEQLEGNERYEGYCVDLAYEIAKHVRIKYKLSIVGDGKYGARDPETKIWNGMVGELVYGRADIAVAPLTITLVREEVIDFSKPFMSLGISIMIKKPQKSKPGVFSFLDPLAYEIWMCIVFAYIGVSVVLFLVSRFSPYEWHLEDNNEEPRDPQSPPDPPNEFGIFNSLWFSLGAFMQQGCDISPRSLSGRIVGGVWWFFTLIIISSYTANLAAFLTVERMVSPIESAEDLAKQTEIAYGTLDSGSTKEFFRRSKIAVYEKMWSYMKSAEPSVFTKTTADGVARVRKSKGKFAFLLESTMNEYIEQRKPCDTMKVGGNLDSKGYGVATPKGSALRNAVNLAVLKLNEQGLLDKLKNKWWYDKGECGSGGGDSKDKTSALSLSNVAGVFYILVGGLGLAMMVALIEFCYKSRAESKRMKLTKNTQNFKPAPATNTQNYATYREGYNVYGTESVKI

In the case of `N#Cc1ccccc1-c1cc(-c2ccccn2)cn(-c2ccccc2)c1=O` [PERAMPANEL], the Ratio is 0.23 in test [1]; 0.53 in test [3]; 0.3 in test [6]; 0.001 in test [9]; 0.25 in [11]; 0.015 in [12]. Further, the Ratio in test [14] is 0.49; in [17], 0.13; in test [18], 0.078. The outcome in [2], in test [4], in [7] and in test [16] was inactive. Also, the result in test [5], in [8], in test [13] and in [15] was Active. Moreover, in test [10], the IC50 is 2100 nM.
